Columns and labels:
[1] = biological target: Epidermal growth factor receptor (Homo sapiens) (UniProt P00533); test: Inhibition of recombinant human EGFR (696 to end residues) assessed as residual activity at 1 uM using poly(Glu, Tyr) 4:1 as substrate incubated for 40 mins by [gamma-33P]-ATP scintillation counting based radiometry assay relative to control
[2] = biological target: Vascular endothelial growth factor receptor 2 (Homo sapiens) (UniProt P35968); test: Inhibition of recombinant human KDR (790 to end residues) assessed as residual activity at 1 uM using myelin basic protein as substrate incubated for 40 mins by [gamma-33P]-ATP scintillation counting based radiometry assay relative to control
[3] = biological target: Receptor tyrosine-protein kinase erbB-2 (Homo sapiens) (UniProt P04626); test: Inhibition of recombinant human HER2 (676 to end residues) assessed as residual activity at 1 uM using poly(Glu, Tyr) 4:1 as substrate incubated for 40 mins by [gamma-33P]-ATP scintillation counting based radiometry assay relative to control
Receptor tyrosine-protein kinase erbB-2 (Homo sapiens), sequence (P04626 whole entry): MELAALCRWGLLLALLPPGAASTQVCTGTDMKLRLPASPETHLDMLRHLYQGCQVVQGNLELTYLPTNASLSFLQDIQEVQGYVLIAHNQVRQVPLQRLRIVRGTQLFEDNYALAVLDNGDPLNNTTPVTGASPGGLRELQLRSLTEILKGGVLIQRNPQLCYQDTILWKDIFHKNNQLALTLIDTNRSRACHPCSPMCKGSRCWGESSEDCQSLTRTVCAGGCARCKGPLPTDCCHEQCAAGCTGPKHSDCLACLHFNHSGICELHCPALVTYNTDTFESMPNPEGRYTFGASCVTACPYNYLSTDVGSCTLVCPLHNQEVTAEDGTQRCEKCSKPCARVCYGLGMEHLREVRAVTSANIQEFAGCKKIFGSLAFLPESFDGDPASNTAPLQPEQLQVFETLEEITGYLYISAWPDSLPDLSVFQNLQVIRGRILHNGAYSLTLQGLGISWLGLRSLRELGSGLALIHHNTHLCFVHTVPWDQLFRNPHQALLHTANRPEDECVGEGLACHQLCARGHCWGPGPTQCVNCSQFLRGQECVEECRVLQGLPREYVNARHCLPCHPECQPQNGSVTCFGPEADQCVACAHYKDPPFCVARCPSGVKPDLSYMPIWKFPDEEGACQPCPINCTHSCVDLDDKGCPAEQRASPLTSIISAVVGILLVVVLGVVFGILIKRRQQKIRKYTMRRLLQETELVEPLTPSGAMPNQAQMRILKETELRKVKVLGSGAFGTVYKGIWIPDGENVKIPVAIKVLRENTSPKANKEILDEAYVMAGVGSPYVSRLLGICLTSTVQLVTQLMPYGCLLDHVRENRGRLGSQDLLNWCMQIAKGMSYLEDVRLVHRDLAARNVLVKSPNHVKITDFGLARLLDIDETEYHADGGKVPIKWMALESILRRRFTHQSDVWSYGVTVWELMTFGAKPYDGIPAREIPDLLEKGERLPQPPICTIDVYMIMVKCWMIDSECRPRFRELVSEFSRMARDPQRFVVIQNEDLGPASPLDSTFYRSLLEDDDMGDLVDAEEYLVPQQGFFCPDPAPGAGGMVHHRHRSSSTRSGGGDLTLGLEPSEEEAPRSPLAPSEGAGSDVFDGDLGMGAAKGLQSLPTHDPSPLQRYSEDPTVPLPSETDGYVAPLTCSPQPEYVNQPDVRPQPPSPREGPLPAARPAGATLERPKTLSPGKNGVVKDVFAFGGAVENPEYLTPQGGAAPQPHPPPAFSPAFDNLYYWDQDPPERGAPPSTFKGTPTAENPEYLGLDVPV

[4] = biological target: T1, Serine/threonine-protein kinase TNNI3K (Homo sapiens) (UniProt Q59H18); test: Inhibition of TNNI3K (unknown origin) assessed as residual activity at 1 uM using biotinylated CTnI as substrate by HTRF analysis relative to control
T1 sequence (whole entry): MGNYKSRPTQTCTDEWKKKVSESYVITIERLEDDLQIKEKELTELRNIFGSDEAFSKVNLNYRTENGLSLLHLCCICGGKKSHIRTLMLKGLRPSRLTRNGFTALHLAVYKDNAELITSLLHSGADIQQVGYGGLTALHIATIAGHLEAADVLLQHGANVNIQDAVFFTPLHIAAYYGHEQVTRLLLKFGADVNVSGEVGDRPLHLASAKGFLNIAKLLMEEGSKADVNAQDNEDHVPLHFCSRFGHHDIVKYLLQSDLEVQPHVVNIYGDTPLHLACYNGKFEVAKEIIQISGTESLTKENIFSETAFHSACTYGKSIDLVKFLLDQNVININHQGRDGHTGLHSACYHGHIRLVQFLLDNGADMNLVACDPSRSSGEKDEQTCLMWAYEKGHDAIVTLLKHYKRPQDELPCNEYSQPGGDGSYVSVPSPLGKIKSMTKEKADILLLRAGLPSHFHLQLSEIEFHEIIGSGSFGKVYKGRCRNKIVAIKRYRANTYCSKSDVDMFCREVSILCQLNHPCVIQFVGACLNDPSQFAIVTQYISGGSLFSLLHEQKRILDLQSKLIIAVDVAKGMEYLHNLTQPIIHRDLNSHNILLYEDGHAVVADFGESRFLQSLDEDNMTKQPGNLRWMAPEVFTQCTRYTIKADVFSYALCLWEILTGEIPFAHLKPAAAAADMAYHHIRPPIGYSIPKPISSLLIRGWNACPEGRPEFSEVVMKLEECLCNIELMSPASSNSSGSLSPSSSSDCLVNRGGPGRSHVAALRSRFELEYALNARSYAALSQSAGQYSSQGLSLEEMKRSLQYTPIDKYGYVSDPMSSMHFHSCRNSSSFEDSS
Method in brief: (§1)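 TNNI3K was assayed by HTRF using a GST-tagged TNNI3K kinase domain and a biotinylated cardiac troponin I substrate peptide, followed by the two HTRF detection reagents. Compounds were screened at 1.0 µM, then IC50s were determined.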

[5] = biological target: Vascular endothelial growth factor receptor 1 (Homo sapiens) (UniProt P17948); test: Inhibition of recombinant human FLT1 (783 to end residues) assessed as residual activity at 1 uM using KKKSPGEYVNIEFG as substrate incubated for 40 mins by [gamma-33P]-ATP scintillation counting based radiometry assay relative to control
Vascular endothelial growth factor receptor 1 (Homo sapiens), sequence (P17948 whole entry): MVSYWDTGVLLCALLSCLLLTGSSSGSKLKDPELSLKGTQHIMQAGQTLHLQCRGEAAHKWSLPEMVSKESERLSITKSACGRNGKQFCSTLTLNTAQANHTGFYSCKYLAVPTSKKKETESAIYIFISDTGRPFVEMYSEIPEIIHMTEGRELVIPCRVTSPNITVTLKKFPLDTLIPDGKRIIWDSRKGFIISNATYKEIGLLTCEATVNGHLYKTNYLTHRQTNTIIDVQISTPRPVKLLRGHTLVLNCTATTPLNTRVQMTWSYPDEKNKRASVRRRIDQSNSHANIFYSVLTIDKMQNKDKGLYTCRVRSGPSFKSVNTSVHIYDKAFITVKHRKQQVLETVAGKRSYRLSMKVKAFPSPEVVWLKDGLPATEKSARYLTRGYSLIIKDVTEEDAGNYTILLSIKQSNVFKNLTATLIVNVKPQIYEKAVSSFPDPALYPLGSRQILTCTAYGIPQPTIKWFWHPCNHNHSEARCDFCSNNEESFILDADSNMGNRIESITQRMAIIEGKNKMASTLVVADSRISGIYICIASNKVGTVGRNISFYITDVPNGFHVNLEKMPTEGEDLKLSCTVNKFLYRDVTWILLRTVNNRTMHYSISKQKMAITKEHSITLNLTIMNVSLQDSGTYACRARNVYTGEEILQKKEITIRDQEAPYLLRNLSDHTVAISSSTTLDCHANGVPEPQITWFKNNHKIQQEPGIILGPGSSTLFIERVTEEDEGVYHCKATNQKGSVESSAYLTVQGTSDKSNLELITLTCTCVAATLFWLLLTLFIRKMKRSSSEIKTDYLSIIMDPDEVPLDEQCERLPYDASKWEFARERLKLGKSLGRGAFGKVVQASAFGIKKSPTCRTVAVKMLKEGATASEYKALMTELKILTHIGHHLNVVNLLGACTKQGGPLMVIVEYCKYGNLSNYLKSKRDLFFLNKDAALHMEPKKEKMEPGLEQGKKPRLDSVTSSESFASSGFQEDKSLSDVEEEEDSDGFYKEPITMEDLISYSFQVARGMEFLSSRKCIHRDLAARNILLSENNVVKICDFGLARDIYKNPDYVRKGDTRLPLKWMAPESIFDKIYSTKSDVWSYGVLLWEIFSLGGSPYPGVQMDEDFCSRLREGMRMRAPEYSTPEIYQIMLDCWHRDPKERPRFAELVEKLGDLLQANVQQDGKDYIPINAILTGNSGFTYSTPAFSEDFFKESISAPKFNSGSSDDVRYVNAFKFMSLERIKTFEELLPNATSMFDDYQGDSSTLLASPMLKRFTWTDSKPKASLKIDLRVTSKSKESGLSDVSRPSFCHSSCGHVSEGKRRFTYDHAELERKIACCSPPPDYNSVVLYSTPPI

H9c2 [6] = test: Cytoprotective activity against OGD-induced cell death in rat H9c2 cells assessed as cell viability at 1 uM incubated for 24 hrs by MTT assay (reference value: 42.08 to 49.11 %); format: functional; conditions: read-out: Activity
[7] = biological target: T2, Serine/threonine-protein kinase TNNI3K (Homo sapiens, UniProt Q59H18); test: Inhibition of TNNI3K (unknown origin) using biotinylated CTnI as substrate by HTRF analysis; method in brief: as §1
T2 sequence (Q59H18 whole entry): T1 sequence (whole entry)

H9c2 [8] = test: Cytoprotective activity against OGD-induced cell death in rat H9c2 cells assessed as cell viability at 10 uM incubated for 24 hrs by MTT assay (reference value: 42.08 to 49.11 %); format: functional; conditions: read-out: Activity

Epidermal growth factor receptor (Homo sapiens), sequence (P00533 whole entry): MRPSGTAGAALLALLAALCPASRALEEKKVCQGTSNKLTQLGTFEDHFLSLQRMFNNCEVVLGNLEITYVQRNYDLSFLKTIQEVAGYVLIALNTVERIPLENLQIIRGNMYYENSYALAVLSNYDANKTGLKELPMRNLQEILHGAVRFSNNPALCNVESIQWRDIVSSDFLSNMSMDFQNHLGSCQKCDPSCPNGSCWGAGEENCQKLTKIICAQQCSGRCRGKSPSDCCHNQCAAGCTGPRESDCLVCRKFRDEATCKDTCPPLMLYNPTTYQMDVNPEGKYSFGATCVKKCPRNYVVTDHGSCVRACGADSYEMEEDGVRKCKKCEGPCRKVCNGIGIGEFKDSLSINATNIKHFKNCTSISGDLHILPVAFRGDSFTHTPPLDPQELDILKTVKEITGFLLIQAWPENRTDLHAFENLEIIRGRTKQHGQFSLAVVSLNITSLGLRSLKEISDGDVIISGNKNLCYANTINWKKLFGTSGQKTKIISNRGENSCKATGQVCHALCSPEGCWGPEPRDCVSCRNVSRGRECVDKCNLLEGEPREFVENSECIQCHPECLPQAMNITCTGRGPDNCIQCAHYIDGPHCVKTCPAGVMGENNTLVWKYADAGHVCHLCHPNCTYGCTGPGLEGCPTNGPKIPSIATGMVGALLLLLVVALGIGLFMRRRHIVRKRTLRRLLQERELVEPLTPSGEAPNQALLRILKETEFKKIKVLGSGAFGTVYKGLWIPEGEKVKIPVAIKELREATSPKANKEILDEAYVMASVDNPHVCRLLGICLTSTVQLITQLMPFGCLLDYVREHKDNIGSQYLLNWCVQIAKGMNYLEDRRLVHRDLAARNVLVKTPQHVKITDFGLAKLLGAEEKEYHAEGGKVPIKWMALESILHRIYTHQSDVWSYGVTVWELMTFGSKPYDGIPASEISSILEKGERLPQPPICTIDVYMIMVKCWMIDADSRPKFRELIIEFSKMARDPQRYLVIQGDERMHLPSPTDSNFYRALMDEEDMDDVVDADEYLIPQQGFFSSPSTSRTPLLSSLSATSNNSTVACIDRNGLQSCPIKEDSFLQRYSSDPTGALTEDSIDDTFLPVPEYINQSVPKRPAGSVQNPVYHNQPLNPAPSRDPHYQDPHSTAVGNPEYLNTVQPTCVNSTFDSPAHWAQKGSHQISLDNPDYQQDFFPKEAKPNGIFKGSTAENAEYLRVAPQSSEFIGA

| Structure (SMILES) | Activity [1] [%] | Activity [2] [%] | Activity [3] [%] | Activity [4] [%] | Activity [5] [%] | viability at 1 µM (H9c2 [6]) [%] | IC50 [7] [nM] | viability at 10 µM (H9c2 [8]) [%] |
| --- | --- | --- | --- | --- | --- | --- | --- | --- |
| CN(C)c1ccc(Nc2ncnc3sc4c(c23)CCN(C(=O)c2cccnc2)C4)cc1NC(=O)c1ccco1 | 110 | 93 | 101 | 41 | 89 |  |  |  |
| CCC(=O)Nc1cc(Nc2ncnc3sc4c(c23)CCN(C(=O)c2ccc(C(F)(F)F)cc2)C4)ccc1N(C)C | 107 | 95 | 103 | 41 | 109 |  |  |  |
| CCC(=O)Nc1cc(Nc2ncnc3sc4c(c23)CCN(Cc2ccccc2)C4)ccc1N(C)C | 91 | 85 | 94 | 48 | 106 |  |  |  |
| CN(C)c1ccc(Nc2ncnc3sc4c(c23)CCN(C(=O)c2ncccn2)C4)cc1NC(=O)c1cccs1 | 92 | 86 | 112 | 49 | 104 |  |  |  |
| CN(C)CCCN1CCc2c(sc3ncnc(Nc4ccc(N(C)C)c(NC(=O)c5cccs5)c4)c23)C1 | 86 | 81 | 102 | 33 | 98 | 58.5 | 570 | 78.5 |
| CN(C)c1ccc(Nc2ncnc3sc4c(c23)CCN(C(=O)c2ccncc2)C4)cc1NC(=O)c1cccs1 | 85 | 82 | 110 | 36 | 85 |  |  |  |
| CN(C)c1ccc(Nc2ncnc3sc4c(c23)CCNC4)cc1NC(=O)c1ccco1 | 100 | 92 | 91 | 35 | 96 | 54.1 | 730 | 71 |
| CCC(=O)Nc1cc(Nc2ncnc3sc4c(c23)CCNC4)ccc1N(C)C | 97 | 92 | 102 | 46 | 107 |  |  |  |
| CN1CCc2c(sc3ncnc(Nc4ccc(N(C)C)c(NC(=O)c5cccnc5)c4)c23)C1 | 105 | 94 | 93 | 47 | 103 |  |  |  |
| CN(C)c1ccc(Nc2ncnc3sc4c(c23)CCNC4)cc1NC(=O)c1ccccn1 | 103 | 95 | 98 | 42 | 96 |  |  |  |
| CN1CCc2c(sc3ncnc(Nc4ccc(N(C)C)c(NC(=O)c5ccncc5)c4)c23)C1 | 105 | 84 | 97 | 46 | 105 |  |  |  |
| CCC(=O)Nc1cc(Nc2ncnc3sc4c(c23)CCN(CC)C4)ccc1N(C)C | 93 | 80 | 90 | 53 | 109 |  |  |  |
| CN(C)c1ccc(Nc2ncnc3sc4c(c23)CCN(C(=O)c2cccnc2)C4)cc1NC(=O)c1cccs1 | 94 | 69 | 93 | 45 | 81 |  |  |  |
| Cc1ccc(C(=O)Nc2cc(Nc3ncnc4sc5c(c34)CCNC5)ccc2N(C)C)cc1 | 108 | 95 | 92 | 78 | 96 |  |  |  |
| CN(C)c1ccc(Nc2ncnc3sc4c(c23)CCN(C(=O)c2ccccn2)C4)cc1NC(=O)c1cccs1 | 99 | 73 | 99 | 40 | 87 |  |  |  |
| Cc1ccc(C(=O)Nc2cc(Nc3ncnc4sc5c(c34)CCN(C)C5)ccc2N(C)C)cc1 | 108 | 83 | 92 | 71 | 97 |  |  |  |

| Structure (SMILES) | Activity [1] [%] | Activity [2] [%] | Activity [3] [%] | Activity [4] [%] | Activity [5] [%] | viability at 1 µM (H9c2 [6]) [%] | IC50 [7] [nM] | viability at 10 µM (H9c2 [8]) [%] |
| --- | --- | --- | --- | --- | --- | --- | --- | --- |
| CN1CCc2c(sc3ncnc(Nc4ccc(N(C)C)c(NC(=O)c5ccccn5)c4)c23)C1 | 100 | 89 | 103 | 55 | 94 |  |  |  |
| CN(C)c1ccc(Nc2ncnc3sc4c(c23)CCN(C(=O)c2cnccn2)C4)cc1NC(=O)c1cccs1 | 80 | 80 | 113 | 44 | 98 |  |  |  |
| CN(C)c1ccc(Nc2ncnc3sc4c(c23)CCN(C(=O)c2ccncc2)C4)cc1NC(=O)c1ccco1 | 107 | 92 | 116 | 35 | 109 | 49.1 | 980 | 70.7 |
| CN(C)c1ccc(Nc2ncnc3sc4c(c23)CCN(C(=O)c2ccccn2)C4)cc1NC(=O)c1ccco1 | 104 | 77 | 89 | 39 | 86 | 54.3 | 820 | 70.9 |
| CN(C)c1ccc(Nc2ncnc3sc4c(c23)CCNC4)cc1NC(=O)c1cccs1 | 93 | 95 | 106 | 38 | 101 | 56.9 | 780 | 75.9 |
| CN(C)c1ccc(Nc2ncnc3sc4c(c23)CCNC4)cc1NC(=O)c1ccncc1 | 90 | 92 | 109 | 39 | 103 | 53 | 960 | 68.1 |
| CN1CCN(CCCN2CCc3c(sc4ncnc(Nc5ccc(N(C)C)c(NC(=O)c6cccs6)c5)c34)C2)CC1 | 86 | 93 | 103 | 38 | 98 | 69.1 | 330 | 81.8 |
| CCC(=O)Nc1cc(Nc2ncnc3sc4c(c23)CCN(c2ncccn2)C4)ccc1N(C)C | 102 | 80 | 99 | 59 | 106 |  |  |  |
| CN1CCc2c(sc3ncnc(Nc4ccc(N(C)C)c(NC(=O)c5cccs5)c4)c23)C1 | 104 | 89 | 103 | 40 | 108 |  |  |  |
| CN(C)c1ccc(Nc2ncnc3sc4c(c23)CCNC4)cc1NC(=O)c1cccnc1 | 108 | 90 | 107 | 45 | 104 |  |  |  |
| CN(C)c1ccc(Nc2ncnc3sc4c(c23)CCN(C(=O)c2cnccn2)C4)cc1NC(=O)c1ccco1 | 89 | 90 | 96 | 43 | 98 |  |  |  |
| CN(C)c1ccc(Nc2ncnc3sc4c(c23)CCN(C(=O)c2ncccn2)C4)cc1NC(=O)c1ccco1 | 82 | 81 | 98 | 54 | 101 |  |  |  |
| CCC(=O)Nc1cc(Nc2ncnc3sc4c(c23)CCN(C)C4)ccc1N(C)C | 99 | 82 | 109 | 49 | 95 |  |  |  |
| CN1CCc2c(sc3ncnc(Nc4ccc(N(C)C)c(NC(=O)c5cccc6ccccc56)c4)c23)C1 | 98 | 87 | 96 | 77 | 101 |  |  |  |
| CN(C)c1ccc(Nc2ncnc3sc4c(c23)CCNC4)cc1NC(=O)c1cccc2ccccc12 | 110 | 88 | 90 | 71 | 105 |  |  |  |
